Test system: Fibroblast
Assay: Multiplex assay against human fibroblast
Type: toxicity, cell-based
Summary of the method: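 Live cells were stained at seeding with Hoechst33342, BioTracker Green Microtubule Cytoskeleton Dye, MitoTracker Red and Annexin V Alexa Fluor 680, then imaged on a CQ1 microscope at 37°C and 5% CO2 after compound addition. CellPathfinder machine-learning gating split cells into Hoechst high-intensity objects or normal cells. Normal cells were split into healthy, pyknosed or fragmented nuclei, and pyknosed cells into mitotic or apoptotic. Tubulin, mitochondrial-mass and membrane-permeability phenotypes are per cents of healthy-nucleus cells.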

[1] = 12 h, 1 µM, compound concentration 1 uM, replicate 1
[2] = 12 h, 1 µM, compound concentration 1 uM, replicate 2
[3] = 12 h, 10 µM, compound concentration 10 uM, replicate 1
[4] = 12 h, 10 µM, compound concentration 10 uM, replicate 2
[5] = 24 h, 1 µM, compound concentration 1 uM, replicate 1
[6] = 24 h, 1 µM, compound concentration 1 uM, replicate 2
[7] = 24 h, 10 µM, compound concentration 10 uM, replicate 1
[8] = 24 h, 10 µM, compound concentration 10 uM, replicate 2
[9] = 48 h, 1 µM, compound concentration 1 uM, replicate 1
[10] = 48 h, 1 µM, compound concentration 1 uM, replicate 2
[11] = 48 h, 10 µM, compound concentration 10 uM, replicate 1
[12] = 48 h, 10 µM, compound concentration 10 uM, replicate 2

CCCCC1=NC2(CCCC2)C(=O)N1Cc1ccc(-c2ccccc2-c2nnn[nH]2)cc1 [IRBESARTAN]
Population Apoptotic (%) [1]: 40% | Population Fragmented Nuclei (%) [1]: 14% | Population Healthy Nuclei (%) [1]: 67% | Population Hoechst High Intensity Objects (%) [1]: 1% | Population Membrane Permeable-Phenotype (%) [1]: 0% | Population Mitochondria Different-Phenotype (%) [1]: 5% | Population Mitotic Cells (%) [1]: 59% | Population Normal (%) [1]: 98% | Population Pyknosed Nuclei (%) [1]: 17% | Population Tubulin-Different-Phenotype (%) [1]: 28% | Total Cell Count [1]: 159 | Population Apoptotic (%) [2]: 38% | Population Fragmented Nuclei (%) [2]: 24% | Population Healthy Nuclei (%) [2]: 55% | Population Hoechst High Intensity Objects (%) [2]: 3% | Population Membrane Permeable-Phenotype (%) [2]: 7% | Population Mitochondria Different-Phenotype (%) [2]: 2% | Population Mitotic Cells (%) [2]: 61% | Population Normal (%) [2]: 96% | Population Pyknosed Nuclei (%) [2]: 20% | Population Tubulin-Different-Phenotype (%) [2]: 43% | Total Cell Count [2]: 187 | Population Apoptotic (%) [3]: 60% | Population Fragmented Nuclei (%) [3]: 11% | Population Healthy Nuclei (%) [3]: 74% | Population Hoechst High Intensity Objects (%) [3]: 3% | Population Membrane Permeable-Phenotype (%) [3]: 3% | Population Mitochondria Different-Phenotype (%) [3]: 4% | Population Mitotic Cells (%) [3]: 40% | Population Normal (%) [3]: 96% | Population Pyknosed Nuclei (%) [3]: 13% | Population Tubulin-Different-Phenotype (%) [3]: 37% | Total Cell Count [3]: 151 | Population Apoptotic (%) [4]: 45% | Population Fragmented Nuclei (%) [4]: 32% | Population Healthy Nuclei (%) [4]: 48% | Population Hoechst High Intensity Objects (%) [4]: 7% | Population Membrane Permeable-Phenotype (%) [4]: 12% | Population Mitochondria Different-Phenotype (%) [4]: 3% | Population Mitotic Cells (%) [4]: 54% | Population Normal (%) [4]: 92% | Population Pyknosed Nuclei (%) [4]: 18% | Population Tubulin-Different-Phenotype (%) [4]: 53% | Total Cell Count [4]: 129 | Population Apoptotic (%) [5]: 47% | Population Fragmented Nuclei (%) [5]: 19% | Population Healthy Nuclei (%) [5]: 69% | Population Hoechst High Intensity Objects (%) [5]: 2% | Population Membrane Permeable-Phenotype (%) [5]: 1% | Population Mitochondria Different-Phenotype (%) [5]: 3% | Population Mitotic Cells (%) [5]: 52% | Population Normal (%) [5]: 97% | Population Pyknosed Nuclei (%) [5]: 10% | Population Tubulin-Different-Phenotype (%) [5]: 22% | Total Cell Count [5]: 170 | Population Apoptotic (%) [6]: 31% | Population Fragmented Nuclei (%) [6]: 25% | Population Healthy Nuclei (%) [6]: 57% | Population Hoechst High Intensity Objects (%) [6]: 3% | Population Mitochondria Different-Phenotype (%) [6]: 0% | Population Mitotic Cells (%) [6]: 68% | Population Normal (%) [6]: 96% | Population Pyknosed Nuclei (%) [6]: 16% | Population Tubulin-Different-Phenotype (%) [6]: 40% | Total Cell Count [6]: 183 | Population Apoptotic (%) [7]: 56% | Population Fragmented Nuclei (%) [7]: 9% | Population Healthy Nuclei (%) [7]: 74% | Population Hoechst High Intensity Objects (%) [7]: 1% | Population Membrane Permeable-Phenotype (%) [7]: 3% | Population Mitochondria Different-Phenotype (%) [7]: 7% | Population Mitotic Cells (%) [7]: 44% | Population Normal (%) [7]: 98% | Population Pyknosed Nuclei (%) [7]: 16% | Population Tubulin-Different-Phenotype (%) [7]: 37% | Total Cell Count [7]: 155 | Population Apoptotic (%) [8]: 45% | Population Fragmented Nuclei (%) [8]: 36% | Population Healthy Nuclei (%) [8]: 47% | Population Hoechst High Intensity Objects (%) [8]: 2% | Population Membrane Permeable-Phenotype (%) [8]: 8% | Population Mitochondria Different-Phenotype (%) [8]: 5% | Population Mitotic Cells (%) [8]: 55% | Population Normal (%) [8]: 97% | Population Tubulin-Different-Phenotype (%) [8]: 60% | Total Cell Count [8]: 125 | Population Apoptotic (%) [9]: 60% | Population Fragmented Nuclei (%) [9]: 21% | Population Healthy Nuclei (%) [9]: 69% | Population Hoechst High Intensity Objects (%) [9]: 3% | Population Membrane Permeable-Phenotype (%) [9]: 0% | Population Mitochondria Different-Phenotype (%) [9]: 4% | Population Mitotic Cells (%) [9]: 40% | Population Normal (%) [9]: 96% | Population Pyknosed Nuclei (%) [9]: 8% | Population Tubulin-Different-Phenotype (%) [9]: 31% | Total Cell Count [9]: 173 | Population Apoptotic (%) [10]: 55% | Population Fragmented Nuclei (%) [10]: 31% | Population Healthy Nuclei (%) [10]: 58% | Population Hoechst High Intensity Objects (%) [10]: 2% | Population Membrane Permeable-Phenotype (%) [10]: 2% | Population Mitochondria Different-Phenotype (%) [10]: 1% | Population Mitotic Cells (%) [10]: 44% | Population Normal (%) [10]: 97% | Population Pyknosed Nuclei (%) [10]: 10% | Population Tubulin-Different-Phenotype (%) [10]: 39% | Total Cell Count [10]: 178 | Population Apoptotic (%) [11]: 61% | Population Fragmented Nuclei (%) [11]: 14% | Population Healthy Nuclei (%) [11]: 66% | Population Hoechst High Intensity Objects (%) [11]: 2% | Population Membrane Permeable-Phenotype (%) [11]: 1% | Population Mitochondria Different-Phenotype (%) [11]: 5% | Population Mitotic Cells (%) [11]: 38% | Population Normal (%) [11]: 97% | Population Pyknosed Nuclei (%) [11]: 18% | Population Tubulin-Different-Phenotype (%) [11]: 38% | Total Cell Count [11]: 141 | Population Apoptotic (%) [12]: 37% | Population Fragmented Nuclei (%) [12]: 37% | Population Healthy Nuclei (%) [12]: 48% | Population Hoechst High Intensity Objects (%) [12]: 0% | Population Membrane Permeable-Phenotype (%) [12]: 3% | Population Mitochondria Different-Phenotype (%) [12]: 1% | Population Mitotic Cells (%) [12]: 62% | Population Normal (%) [12]: 99% | Population Pyknosed Nuclei (%) [12]: 13% | Population Tubulin-Different-Phenotype (%) [12]: 58% | Total Cell Count [12]: 117

Reference: ChEMBL document CHEMBL5058577, “EUbOPEN Chemogenomics Library 2 (Multiplex)” (2022)
